In brackets after ≈: the same amount, converted by molar mass.
Assays:
Assay type in all cases: functional
EMT6 [1] = test: Drug concentration required to achieve 50% kill of EMT6 cells under hypoxic conditions.; conditions: Mus musculus, read-out: ED50 (the source's name)
Method in brief: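 Mouse EMT6 tumour monolayers in Waymouth's medium + 15% fetal calf serum. Hypoxia: flasks stoppered and gassed 95% N2/5% CO2 for 4 h at 37 °C, then drug added in acetone without breaking hypoxia. 1 h exposure, 0.01-500 μM. Cells washed, trypsinised, plated in replicate dishes under air; colonies scored after 8-10 days. ED50 from survival curves; ≥3 experiments.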

EMT6 [2] = test: Drug concentration required to achieve 50% kill of EMT6 cells under oxygenated conditions.; conditions: Mus musculus, read-out: ED50 (the source's name)
Method in brief: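 EMT6 monolayers in Waymouth's medium + 15% fetal calf serum, held in 95% air/5% CO2 in parallel with the hypoxic flasks. Drug in acetone, 0.01-500 μM, 1 h at 37 °C. Cells then trypsinised and replated in replicate dishes; surviving fraction by colony formation after 8-10 days. Concentration for 50% kill read from survival curves; at least three experiments per drug.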

[3] = Ratio of ED50 (aerobic) to ED50 (hypoxic)
Method in brief: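 Concentration giving 50% kill of EMT6 cells under aeration (95% air/5% CO2) divided by that under chronic hypoxia (95% N2/5% CO2, 4 h pre-gassing). Both from 1 h drug exposure at 37 °C with colony-formation read-out after 8-10 days.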

SMILES | EC50 (EMT6 [1]) [µg/mL] | EC50 (EMT6 [2]) [µg/mL] | Ratio [3]
O=[N+]([O-])c1ccc(CO)cc1 [PARANITROBENZYL ALCOHOL] | 0.77 (≈ 5.03 µM) | 2.6 (≈ 17 µM) | 3.3
O=[N+]([O-])c1ccc(CBr)cc1 | 0.06 (≈ 0.278 µM) | 0.1 (≈ 0.463 µM) | 1.7
O=[N+]([O-])c1ccccc1CO | 1.5 (≈ 9.8 µM) | 3 (≈ 19.6 µM) | 2
O=[N+]([O-])c1ccccc1CCl | 0.1 (≈ 0.583 µM) | 1.2 (≈ 6.99 µM) | 12
CNC(=O)OCc1ccccc1[N+](=O)[O-] | 0.006 (≈ 0.0285 µM) | 3.57 (≈ 17 µM) | 595
O=C(NCCCl)OCc1ccccc1[N+](=O)[O-] | 0.65 (≈ 2.51 µM) | 52 (≈ 201 µM) | 80
CNC(=O)OCc1ccc([N+](=O)[O-])cc1 | 0.03 (≈ 0.143 µM) | 0.63 (≈ 3 µM) | 21
O=C(Nc1ccccc1)OCc1ccc([N+](=O)[O-])cc1 | 0.08 (≈ 0.294 µM) | 0.22 (≈ 0.808 µM) | 2.7
O=[N+]([O-])c1ccc(CCl)cc1 | 0.07 (≈ 0.408 µM) | 0.14 (≈ 0.816 µM) | 2
O=C(NCCCl)OCc1ccc([N+](=O)[O-])cc1 | 10 (≈ 38.7 µM) | 31 (≈ 120 µM) | 3.1
O=[N+]([O-])c1ccccc1CBr | 0.06 (≈ 0.278 µM) | 1.5 (≈ 6.94 µM) | 25
O=C(Nc1ccccc1)OCc1ccccc1[N+](=O)[O-] | 0.22 (≈ 0.808 µM) | 6.8 (≈ 25 µM) | 31

— ChEMBL document CHEMBL1121500, “Nitrobenzyl halides and carbamates as prototype bioreductive alkylating agents” (1980)
